Several values for one entry are separate records, joined by “and”; a condition that tells them apart may be missing. Equal entries are not always repeated.
System: HEK-293T
Test: Multiplex assay against HEK293T
Format: toxicity, cell-based
Conditions: human
Method in brief: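 Cells were classed with CellPathfinder machine-learning gating, first as Hoechst high-intensity objects or normal cells, then (normal cells) as healthy, pyknosed or fragmented nuclei, and finally (pyknosed cells) as mitotic or apoptotic. Staining of live cells at seeding used Hoechst33342, BioTracker Green Microtubule Cytoskeleton Dye, MitoTracker Red and Annexin V Alexa Fluor 680, with imaging on a CQ1 microscope at 37°C and 5% CO2 after compound addition. Tubulin, mitochondrial-mass and membrane-permeability phenotypes are per cents of healthy-nucleus cells.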

[1] = 12 h, 1 µM, compound concentration 1 uM
[2] = 12 h, 10 µM, compound concentration 10 uM
[3] = 24 h, 1 µM, compound concentration 1 uM
[4] = 24 h, 10 µM, compound concentration 10 uM
[5] = 48 h, 1 µM, compound concentration 1 uM
[6] = 48 h, 10 µM, compound concentration 10 uM

## Cc1cc(=O)n(C)c2cc(N3C(=O)CC[C@H](NS(=O)(=O)CC(C)C)[C@H]3c3ccc(Cl)cc3)ccc12
[1]
  Population Apoptotic (%): 43% and 63%
  Population Fragmented Nuclei (%): 7% and 6%
  Population Healthy Nuclei (%): 83% and 78%
  Population Hoechst High Intensity Objects (%): 8% and 6%
  Population Membrane Permeable-Phenotype (%): 0%
  Population Mitochondria Different-Phenotype (%): 41% and 53%
  Population Mitotic Cells (%): 56% and 36%
  Population Normal (%): 91% and 93%
  Population Pyknosed Nuclei (%): 8% and 14%
  Population Tubulin-Different-Phenotype (%): 32% and 14%
  Total Cell Count: 454 and 265
[2]
  Population Apoptotic (%): 47% and 50%
  Population Fragmented Nuclei (%): 4% and 6%
  Population Healthy Nuclei (%): 70% and 66%
  Population Hoechst High Intensity Objects (%): 11% and 16%
  Population Membrane Permeable-Phenotype (%): 0%
  Population Mitochondria Different-Phenotype (%): 75% and 86%
  Population Mitotic Cells (%): 52% and 49%
  Population Normal (%): 88% and 83%
  Population Pyknosed Nuclei (%): 24% and 27%
  Population Tubulin-Different-Phenotype (%): 81% and 66%
  Total Cell Count: 368 and 331
[3]
  Population Apoptotic (%): 33% and 36%
  Population Fragmented Nuclei (%): 9% and 4%
  Population Healthy Nuclei (%): 81% and 82%
  Population Hoechst High Intensity Objects (%): 4% and 5%
  Population Membrane Permeable-Phenotype (%): 0% and 1%
  Population Mitochondria Different-Phenotype (%): 25% and 42%
  Population Mitotic Cells (%): 66% and 63%
  Population Normal (%): 95% and 94%
  Population Pyknosed Nuclei (%): 9% and 13%
  Population Tubulin-Different-Phenotype (%): 19% and 17%
  Total Cell Count: 646 and 327
[4]
  Population Apoptotic (%): 34% and 76%
  Population Fragmented Nuclei (%): 7% and 8%
  Population Healthy Nuclei (%): 72% and 67%
  Population Hoechst High Intensity Objects (%): 9% and 22%
  Population Membrane Permeable-Phenotype (%): 0%
  Population Mitochondria Different-Phenotype (%): 67% and 85%
  Population Mitotic Cells (%): 65% and 23%
  Population Normal (%): 90% and 77%
  Population Pyknosed Nuclei (%): 19% and 23%
  Population Tubulin-Different-Phenotype (%): 67% and 71%
  Total Cell Count: 419 and 328
[5]
  Population Apoptotic (%): 25% and 31%
  Population Fragmented Nuclei (%): 14% and 11%
  Population Healthy Nuclei (%): 78% and 79%
  Population Hoechst High Intensity Objects (%): 3% and 7%
  Population Membrane Permeable-Phenotype (%): 0%
  Population Mitochondria Different-Phenotype (%): 17% and 20%
  Population Mitotic Cells (%): 74% and 68%
  Population Normal (%): 96% and 92%
  Population Pyknosed Nuclei (%): 6% and 9%
  Population Tubulin-Different-Phenotype (%): 15% and 17%
  Total Cell Count: 985 and 454
[6]
  Population Apoptotic (%): 56% and 66%
  Population Fragmented Nuclei (%): 12%
  Population Healthy Nuclei (%): 77% and 67%
  Population Hoechst High Intensity Objects (%): 10% and 19%
  Population Membrane Permeable-Phenotype (%): 1% and 0%
  Population Mitochondria Different-Phenotype (%): 67% and 76%
  Population Mitotic Cells (%): 43% and 33%
  Population Normal (%): 89% and 80%
  Population Pyknosed Nuclei (%): 10% and 19%
  Population Tubulin-Different-Phenotype (%): 58% and 56%
  Total Cell Count: 548 and 371

## CCc1cc2cc(NS(=O)(=O)c3ccc(C#N)cc3)ccc2n(CC)c1=O
[1]
  Population Apoptotic (%): 43% and 40%
  Population Fragmented Nuclei (%): 8% and 7%
  Population Healthy Nuclei (%): 78%
  Population Hoechst High Intensity Objects (%): 9% and 7%
  Population Membrane Permeable-Phenotype (%): 0%
  Population Mitochondria Different-Phenotype (%): 37% and 64%
  Population Mitotic Cells (%): 56% and 59%
  Population Normal (%): 90% and 92%
  Population Pyknosed Nuclei (%): 12% and 14%
  Population Tubulin-Different-Phenotype (%): 28% and 29%
  Total Cell Count: 411 and 338
[2]
  Population Apoptotic (%): 38% and 65%
  Population Fragmented Nuclei (%): 7% and 6%
  Population Healthy Nuclei (%): 80% and 69%
  Population Hoechst High Intensity Objects (%): 7% and 16%
  Population Membrane Permeable-Phenotype (%): 0%
  Population Mitochondria Different-Phenotype (%): 47% and 71%
  Population Mitotic Cells (%): 61% and 34%
  Population Normal (%): 92% and 83%
  Population Pyknosed Nuclei (%): 12% and 23%
  Population Tubulin-Different-Phenotype (%): 48% and 41%
  Total Cell Count: 404 and 291
[3]
  Population Apoptotic (%): 29% and 43%
  Population Fragmented Nuclei (%): 8% and 7%
  Population Healthy Nuclei (%): 80% and 84%
  Population Hoechst High Intensity Objects (%): 5%
  Population Membrane Permeable-Phenotype (%): 1% and 0%
  Population Mitochondria Different-Phenotype (%): 19% and 44%
  Population Mitotic Cells (%): 70% and 56%
  Population Normal (%): 94%
  Population Pyknosed Nuclei (%): 11% and 7%
  Population Tubulin-Different-Phenotype (%): 18% and 22%
  Total Cell Count: 510 and 403
[4]
  Population Apoptotic (%): 33% and 63%
  Population Fragmented Nuclei (%): 9% and 10%
  Population Healthy Nuclei (%): 80% and 73%
  Population Hoechst High Intensity Objects (%): 6% and 17%
  Population Membrane Permeable-Phenotype (%): 0% and 1%
  Population Mitochondria Different-Phenotype (%): 36% and 58%
  Population Mitotic Cells (%): 66% and 36%
  Population Normal (%): 93% and 82%
  Population Pyknosed Nuclei (%): 10% and 16%
  Population Tubulin-Different-Phenotype (%): 32% and 29%
  Total Cell Count: 478 and 332
[5]
  Population Apoptotic (%): 30% and 38%
  Population Fragmented Nuclei (%): 11% and 14%
  Population Healthy Nuclei (%): 81% and 79%
  Population Hoechst High Intensity Objects (%): 2% and 4%
  Population Membrane Permeable-Phenotype (%): 1%
  Population Mitochondria Different-Phenotype (%): 11% and 23%
  Population Mitotic Cells (%): 69% and 61%
  Population Normal (%): 97% and 95%
  Population Pyknosed Nuclei (%): 6% and 5%
  Population Tubulin-Different-Phenotype (%): 13% and 12%
  Total Cell Count: 878 and 608
[6]
  Population Apoptotic (%): 26% and 47%
  Population Fragmented Nuclei (%): 14% and 16%
  Population Healthy Nuclei (%): 78% and 73%
  Population Hoechst High Intensity Objects (%): 4% and 10%
  Population Membrane Permeable-Phenotype (%): 1%
  Population Mitochondria Different-Phenotype (%): 23% and 40%
  Population Mitotic Cells (%): 73% and 52%
  Population Normal (%): 95% and 89%
  Population Pyknosed Nuclei (%): 6% and 9%
  Population Tubulin-Different-Phenotype (%): 20% and 23%
  Total Cell Count: 734 and 383

## Cc1ccccc1C(=O)Nc1ccc(C(=O)N2CCCC(N(C)C)c3ccccc32)cc1.Cl (stereo not drawn)
[1]
  Population Apoptotic (%): 18% and 53%
  Population Fragmented Nuclei (%): 6% and 5%
  Population Healthy Nuclei (%): 80% and 79%
  Population Hoechst High Intensity Objects (%): 8% and 6%
  Population Membrane Permeable-Phenotype (%): 0%
  Population Mitochondria Different-Phenotype (%): 51% and 72%
  Population Mitotic Cells (%): 81% and 46%
  Population Normal (%): 91% and 93%
  Population Pyknosed Nuclei (%): 12% and 14%
  Population Tubulin-Different-Phenotype (%): 33% and 29%
  Total Cell Count: 519 and 412
[2]
  Population Apoptotic (%): 53% and 64%
  Population Fragmented Nuclei (%): 6% and 8%
  Population Healthy Nuclei (%): 70% and 72%
  Population Hoechst High Intensity Objects (%): 8% and 15%
  Population Membrane Permeable-Phenotype (%): 0%
  Population Mitochondria Different-Phenotype (%): 74% and 82%
  Population Mitotic Cells (%): 46% and 35%
  Population Normal (%): 91% and 84%
  Population Pyknosed Nuclei (%): 22% and 18%
  Population Tubulin-Different-Phenotype (%): 60% and 61%
  Total Cell Count: 233 and 285
[3]
  Population Apoptotic (%): 31% and 30%
  Population Fragmented Nuclei (%): 11% and 5%
  Population Healthy Nuclei (%): 79% and 83%
  Population Hoechst High Intensity Objects (%): 5% and 4%
  Population Membrane Permeable-Phenotype (%): 0%
  Population Mitochondria Different-Phenotype (%): 28% and 52%
  Population Mitotic Cells (%): 68% and 69%
  Population Normal (%): 94% and 95%
  Population Pyknosed Nuclei (%): 8% and 11%
  Population Tubulin-Different-Phenotype (%): 17% and 19%
  Total Cell Count: 727 and 567
[4]
  Population Apoptotic (%): 41% and 44%
  Population Fragmented Nuclei (%): 8% and 7%
  Population Healthy Nuclei (%): 70% and 73%
  Population Hoechst High Intensity Objects (%): 7% and 14%
  Population Membrane Permeable-Phenotype (%): 0%
  Population Mitochondria Different-Phenotype (%): 71% and 83%
  Population Mitotic Cells (%): 58% and 55%
  Population Normal (%): 92% and 85%
  Population Pyknosed Nuclei (%): 21% and 18%
  Population Tubulin-Different-Phenotype (%): 46%
  Total Cell Count: 268 and 285
[5]
  Population Apoptotic (%): 13% and 34%
  Population Fragmented Nuclei (%): 13% and 10%
  Population Healthy Nuclei (%): 78% and 82%
  Population Hoechst High Intensity Objects (%): 2% and 4%
  Population Membrane Permeable-Phenotype (%): 1% and 0%
  Population Mitochondria Different-Phenotype (%): 24% and 30%
  Population Mitotic Cells (%): 86% and 65%
  Population Normal (%): 97% and 95%
  Population Pyknosed Nuclei (%): 8% and 6%
  Population Tubulin-Different-Phenotype (%): 17% and 14%
  Total Cell Count: 1095 and 722
[6]
  Population Apoptotic (%): 55% and 63%
  Population Fragmented Nuclei (%): 10% and 9%
  Population Healthy Nuclei (%): 69% and 77%
  Population Hoechst High Intensity Objects (%): 6%
  Population Membrane Permeable-Phenotype (%): 0%
  Population Mitochondria Different-Phenotype (%): 69% and 72%
  Population Mitotic Cells (%): 44% and 36%
  Population Normal (%): 93%
  Population Pyknosed Nuclei (%): 20% and 12%
  Population Tubulin-Different-Phenotype (%): 49% and 41%
  Total Cell Count: 283 and 314
